This is an account of results in PubChem BioAssay AID504383 (The Scripps Research Institute Molecular Screening Center, 2011).

Out of some 2,500 compounds screened, about 1,200 (48%) were called active.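 The calls were made as follows: active = mean activation above the low control average plus 3 SD, as set in the primary screen (cut at about 12% in these data); inactive = the rest.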 The set was probably picked from earlier hits. Some of the results follow.

The target of this assay is Troponin I, cardiac muscle (Homo sapiens) + Troponin T, cardiac muscle (Homo sapiens) + Troponin C, slow skeletal and cardiac muscles (Homo sapiens) (UniProt P19429+P45379+P63316). Description: calcium sensitizers of cardiac thin filaments – biochemical, IANBD-TnC fluorescence, triplicate, confirmation (AID 504383).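 Also: 0% = DMSO at 0.472 mM calcium and 100% = DMSO at 2.9 mM calcium.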 The note with it: IANBD-labeled cardiac RTF, Ca2+ sensitivity fluorescence; at 7.2 µM; stronger effect = higher value; scaled from EC20 to saturating calcium; tested at EC20 calcium, 0.472 mM. In outline: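 Assay system: labelled regulated thin filament protein complex; schedule: 15 min compound incubation with filaments at 25 °C; benchmarks: low control EC20 calcium, high control EC100 calcium; reagent: Ca2+ 0.472 mM, EC20 level; doses: one dose, 7.2 µM nominal; evaluation: fluorescence gain scaled between EC20 and EC100 calcium controls; signal: filament fluorescence intensity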
On to `CCOc1ccc2noc3c2c1C(=O)c1ccccc1-3`, for which the activation is 3.61% (inactive).
Consider `Cc1ccc(/C=C/C(=O)N2CCN(S(=O)(=O)c3ccc(C)c(C)c3)CC2)o1`, for which the activation was 17.9% (active).
For the compound `COc1cc(OC)c(C(=O)NC2CCCCCC2)cc1OC`, the activation is -0.45% (inactive).
For `CCc1cc(=O)n2c([nH]c3ccccc32)c1C#N`, the activation was 3.83% (inactive).
Regarding `CC(Oc1ccc(S(=O)(=O)N2CCCC2)cc1[N+](=O)[O-])C(=O)N(C)c1ccccc1` (centres undefined), the activation was 6.91% (inactive).
Under `COCCN1C(=O)/C(=C/c2ccc(N3CCCC3)cc2C)SC1=S` stands 0.91% (inactive); under `CCNC(=O)/C(C#N)=C/c1c(N2CCN(Cc3ccc4c(c3)OCO4)CC2)nc2c(C)cccn2c1=O`, 9.67% (inactive).
Under `CCOc1ccc(C2C(C#N)=C(N)SC(N)=C2C#N)cc1OCC` stands 51.3% (active).
In the case of `N#CC1=C(N)SC(N)=C(C#N)C1c1cccc(O)c1`, the activation was 6.27% (inactive).
As to `NC(=O)c1cc2ccc(O)cc2oc1=NCc1ccccc1`, the activation was 6.57% (inactive).
The value for `COC(=O)C[n+]1cccc2ccccc21` was 212% (active); that for `COc1ccc(-c2c(C#N)c(N)nc3sc(C(=O)c4ccccc4)c(N)c23)cc1` was -1.46% (inactive).
The value for `CC(=O)N(c1ccccc1)C1SC(=O)N(c2ccccc2)C1=O` (centres undefined) was 9.18% (inactive); that for `O[C@@H]1CN(C2CCCCC2)CC[C@H]1N1CCN(CCc2ccccc2)CC1` was 18.1% (active); that for `Cc1cc(S(=O)(=O)NC(C)C)ccc1OCC(=O)NCc1ccccc1` was 3.1% (inactive).
`CCC(c1nnnn1C1CCCCC1)N1CCN(C(=O)c2ccco2)CC1` (centres undefined): the activation is 23.4% (active).
The value for `Cc1ccc(-c2nc3ncccn3c2Nc2ccc3c(c2)OCCO3)o1` was 230% (active); that for `O=C(Cc1c(F)cccc1Cl)Nc1nccs1` was 1.97% (inactive); that for `CN1c2ccccc2C(O)=C(C(=S)Nc2ccc(F)c(Cl)c2)S1(=O)=O` was 54.4% (active).
The value for `CC1CCC(C(C)C)C(OC(=O)Cn2c(-c3ccccc3)[n+](C)c3ccccc32)C1` (centres undefined) was 10.7% (inactive).
In the case of `CCn1nc(-c2ccccc2)c2nc3ccccc3nc21`, the activation was 26.2% (active).
With `Cc1ccc(/C=C2\CCC3=C2OC(N)=C(C#N)C3c2ccc(C)cc2)cc1` (centres undefined), the activation was 11% (inactive).
The value for `O=C(Oc1cc2oc(=O)c3c(c2cc1Cl)CCCC3)c1cccs1` was 1.37% (inactive); that for `Oc1[nH]c(=S)sc1/C=C1\C(c2ccccc2)=Nc2ccccc21` was 10% (inactive); that for `CN(C)CCNC(=O)c1c(CSc2ccc(Cl)cc2)noc1C(=O)NCc1ccccc1` was 13.1% (active).
The value for `COc1ccc(C2C(C(=O)c3cccs3)=C(O)C(=O)N2c2nnc(C)s2)cc1OC` (centres undefined) was 7.86% (inactive); that for `Cc1ccc(-n2c(C)n[nH]c2=S)cc1` was 6.67% (inactive).
On to `COCCNC(=O)CSc1nc(N)c(NC(=O)c2ccccc2F)c(=O)[nH]1`, for which the activation was 11.4% (inactive).
The value for `CCCNS(=O)(=O)c1ccc2c(c1)n(C)c(=O)n2C` was 12.4% (active).
As to `CCOC(=O)c1cc(-c2ccc(F)cc2)n(CCC(=O)NC2CCN(Cc3ccccc3)CC2)c1C`, the activation is 10.5% (inactive).
Under `COCCn1c(=NC(=O)/C=C/c2ccccc2)sc2cc(NC(C)=O)ccc21` stands 19.9% (active); under `O=c1[nH][nH]c(C(F)(F)F)c1C=Nc1cccc(Cl)c1`, 60% (active).
The value for `S=c1[nH]nc(-c2ccc(Cl)cc2)n1-c1ccc2c(c1)OCCO2` was 136% (active); that for `COc1cc(CCCN2C(=S)NC[C@@H]2CC2CCCCC2)cc(OC)c1OC` was 88.2% (active); that for `CC(C)(C)NC(=O)CSc1nnc(-c2ccccn2)n1-c1ccccc1` was 6.6% (inactive).
The value for `O=C1N/C(=C\c2ccc(N3CCOCC3)c(F)c2)C(=O)N1Cc1ccccc1` was 5.84% (inactive); that for `CCN(CC)c1ccc2cc(NC(=O)CCC(=O)O)c(=O)oc2c1` was 4.16% (inactive); that for `c1ccc2c(c1)CCCN2Cc1nnc2n1CCCCC2` was 92% (active).
For `CN1CCC/C1=C1/C(=O)N(c2ccccc2)N=C1NC(=O)Nc1cccc(Cl)c1`, the activation is -1.33% (inactive).
The value for `COc1ccc(/C=C2\Oc3cc(OCC(=O)N4CCC[C@H]4C(=O)O)ccc3C2=O)c(OC)c1` was 17.4% (active).
The value for `CN(C)c1ccc(/C=C(/C#N)C(=O)Nc2nc3c(s2)CCN(Cc2ccccc2)C3)cc1` was 10.5% (inactive).
Under `CCC[C@@H](CN1CCC[C@H]1CN1C(N)=NC[C@@H]1Cc1ccccc1)N1C[C@@H](Cc2ccccc2)N(CCCC2CCCC2)C1=N` stands 38.3% (active).
Turning to `CC1CC1c1ccc(/C=C(\C#N)C(=O)Nc2cccc(Cl)c2Cl)o1` (centres undefined), the activation was 22.5% (active).
As to `O=C(COc1ccc(Cl)cc1)NCc1ccccc1`, the activation is 10.9% (inactive).
As to `COc1ccc(NC(=O)c2cccc(-c3ccc(O)cc3)c2)cn1`, the activation is 2.76% (inactive).
Under `COc1ccc(/C=C2\Oc3cc(OCC(N)=O)ccc3C2=O)cc1OC` stands 6.98% (inactive); under `O=C(c1c[nH]c(C(=O)C(Cl)(Cl)Cl)c1)c1c(F)cccc1F`, 3920% (active).
`Clc1ccccc1/C=N/NC1=Nc2cccc3cccc1c23`: the activation is 5.59% (inactive).
On to `O=C(c1ccncc1)N(Cc1ccccc1)Cc1nc2ccccc2c(=O)[nH]1`, for which the activation is 9.24% (inactive).
Under `O=C(O)c1ccccc1CSc1nnnn1-c1ccccc1` stands 51.1% (active); under `CN1CCN(C2=CC3=CC(=C(C#N)C#N)CCC3CC2)CC1` (centres undefined), 6.77% (inactive).
Under `COCCNC(=O)/C(C#N)=C/c1ccc(N2CCOCC2)o1` stands 9.29% (inactive).
Under `Cc1ccc(C)c(NC(=O)COC(=O)Cc2ccsc2)c1` stands 12.3% (active); under `Cc1ccc(N=Cc2sc(O)c3ccccc23)c(C)c1`, 7.52% (inactive); under `CCCC(NC(=O)CCc1c(C)c2cc3c(-c4ccccc4)coc3cc2oc1=O)C(=O)O` (centres undefined), 181% (active).
On to `CC(C(=O)O)N1C(=O)/C(=C/c2cccn2C)SC1=S` (centres undefined), for which the activation is 23.1% (active).
Under `CN1C(=O)/C(=C\C=C2/CCCN2C)N(C)C1=S` stands 173% (active); under `Cc1ccc(NC(=O)C(C)Sc2nnc(C)n2C2CC2)cc1S(=O)(=O)N1CCOCC1` (centres undefined), 7.55% (inactive); under `Cc1ccc([N+](=O)[O-])c(OCCCN2C(=O)NC(C)(C)C2=O)c1`, 11% (inactive).
Regarding `O=C(CCSc1nnc(-c2ccco2)o1)Nc1ccccc1`, the activation was 69% (active).
In the case of `O=C(COC(=O)c1cc(-c2cccc3ccccc23)nc2ccccc12)NC1CCS(=O)(=O)C1` (centres undefined), the activation is 13.5% (active).
The value for `Oc1ccc2nnc3c(Br)cnn3c2c1` was 7.23% (inactive).
In the case of `CCCCC(=O)Nc1ccc(C(=O)Nc2ccc(OC)cc2[N+](=O)[O-])cc1`, the activation is 13.3% (active).
For `O=C(NCc1ccco1)c1cccc2c1C(=O)c1ccc(N3CCC(Cc4ccccc4)CC3)cc1S2(=O)=O`, the activation is 63.9% (active).
Regarding `Cc1ccc(C(=O)COC(=O)C2CCC2)cc1`, the activation is 9.89% (inactive).
Regarding `COc1ccccc1-[n+]1c(C)cc(/C=C2\Sc3ccccc3N2C)cc1C`, the activation is 12% (active).
In the case of `NC(=O)[C@@H]1CCCNc2c(I)cc([N+](=O)[O-])cc2C(=O)N[C@@H](CCC(=O)O)C(=O)N[C@@H](CO)C(=O)N1`, the activation is 6.37% (inactive).
The value for `CCc1cc[n+](-c2nc([O-])sc2C=O)cc1` was 14.1% (active); that for `COc1ccccc1CNc1cc(C)ccc1C` was 1250% (active).
Turning to `COc1cccc(/C=N/Nc2nnc(C)n2N)c1O`, the activation is 5.74% (inactive).
The value for `CS(=O)(=O)N(CC(=O)N/N=C/c1ccco1)c1ccccc1Br` was 116% (active); that for `COc1ccccc1C(=O)NN(C)C1=NS(=O)(=O)c2ccccc21` was 7.92% (inactive); that for `Oc1sc(C=Nc2ccccc2)c2ccccc12` was 12.9% (active).
With `CN(C)c1ccc(C=C2SC(=S)NC2=O)cc1`, the activation is 11.7% (active).
Under `Cc1ccnc(N/C=C(\C#N)c2nc(-c3cccc(Br)c3)cs2)c1` stands 27.5% (active); under `CC(NC(=O)COc1ccc(N(C)S(=O)(=O)c2ccccc2)cc1)c1ccccc1` (centres undefined), 8.81% (inactive).
As to `COc1ccc(C)cc1Nc1n[n+](-c2ccccc2)c(-c2cc([N+](=O)[O-])cc(OC)c2O)s1`, the activation was 5.27% (inactive).
For the compound `COc1cc(/C=C(\C#N)c2nc3ccccc3[nH]2)cc(OC)c1O`, the activation was 37.9% (active).
The value for `CCOC(=O)C1=C(C)NC(C)=C(C(=O)OCC)C1c1ccco1` was 8.22% (inactive).
`NS(=O)(=O)c1ccc(NC(=O)COc2ccc(C(=O)c3ccc(F)cc3)cc2)cc1`: the activation is 1350% (active).
Under `NC(=O)c1ccc(NC(=O)COC(=O)c2c3c(nc4ccccc24)/C(=C\c2ccc4c(c2)OCO4)CCC3)cc1` stands 11.7% (active); under `Cc1c(N2C(=O)/C(=C\c3ccc(N(C)C)cc3)N(C)C2=S)c(=O)n(-c2ccccc2)n1C`, 6.77% (inactive).
Under `C=CCOc1ccc(C2OC34CCCCC3C(C#N)(C#N)C2(C#N)C(=N)O4)cc1` (centres undefined) stands 11.3% (inactive); under `COc1ccc(CNC(=O)c2sc(=S)n(-c3ccccc3)c2N)cc1`, 64.8% (active); under `CSc1ccc(C2C(C(=O)c3ccco3)=C(O)C(=O)N2c2nnc(SC)s2)cc1` (centres undefined), 29.2% (active).
Under `CCCCNc1c2c3c(cccc3n(C)c1=O)C(=O)c1ccccc1-2` stands 2.63% (inactive); under `Cc1cc2nc(/C(C#N)=C\c3ccc(-c4ccccc4C(=O)O)o3)[nH]c2cc1C`, 14.2% (active).
For the compound `O=[N+]([O-])c1ccc(C2=NN(c3ccccc3)C(c3ccco3)C2)cc1` (centres undefined), the activation was 1.19% (inactive).
Under `CC[C@@]1(O)C(=O)OCc2c1cc1n(c2=O)Cc2cc3c(CN(C)C)c(O)ccc3nc2-1` stands 22.4% (active); under `Cc1noc(/C=C/c2ccc(-c3ccccc3Cl)o2)c1[N+](=O)[O-]`, -1.31% (inactive).
For the compound `Cc1ccc(CNC(=O)c2cc(-c3ccccc3)nn2Cc2cc(C)no2)cc1`, the activation is 8.67% (inactive).
Under `C=CCn1c(COc2cccc(C)c2)nnc1SCn1nnc2ccccc2c1=O` stands 5.98% (inactive); under `CC(C)c1ccc(/C=C2\Oc3c(ccc(O)c3CN3CCN(C)CC3)C2=O)cc1`, 7.76% (inactive); under `FC(F)(F)c1cccc(-c2nc(COc3ccc(Cl)cc3Cl)no2)c1`, 5570% (active).
